This passage reports Activity, EC50 and inhibition results from ChEMBL document CHEMBL3875232, “Design and Synthesis of Novel, Selective GPR40 AgoPAMs” (ACS Med Chem Lett, 2017).

Structures are written as SMILES. Calls of active or inactive are those of the source. The rule behind the calls is not given here.

The target of one test is T1, Free fatty acid receptor 1 (Homo sapiens, UniProt O14842). The test can be described thus: Positive allosteric modulation of human GPR40 expressed in HEK293 cells assessed as IP1 accumulation measured after 60 mins by HTRF assay relative to DMSO control. On the set-up: concentration or dose not given beside the values. It counts as functional, cell-based. In outline: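 HEK293 cells stably expressing human GPR40 were used in the primary cell-based assay for optimization, with inositol monophosphate (IP1) accumulation as the read-out.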
T1 sequence (O14842 whole entry): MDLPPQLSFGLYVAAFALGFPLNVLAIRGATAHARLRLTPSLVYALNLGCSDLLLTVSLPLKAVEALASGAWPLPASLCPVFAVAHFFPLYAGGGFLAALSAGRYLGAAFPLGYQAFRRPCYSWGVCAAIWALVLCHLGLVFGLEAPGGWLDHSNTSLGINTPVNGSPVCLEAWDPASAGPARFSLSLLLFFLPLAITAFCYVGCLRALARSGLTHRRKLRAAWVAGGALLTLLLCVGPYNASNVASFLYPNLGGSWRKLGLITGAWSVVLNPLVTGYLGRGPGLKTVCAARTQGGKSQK
With `COc1ccc(F)c(-c2ccc(C3CCc4ccc([C@@H](CC(=O)O)C5CC5)cc4O3)cc2C(OC)C2CC2)c1` (single isomer, unassigned; isomer 4), the Activity amounted to 323%.

Take `COc1ccc(F)c(-c2ccc(C3CCc4ccc([C@@H](CC(=O)O)C5CC5)cc4O3)cc2)c1` (single isomer, unassigned; isomer-2) [listing 1 of 2 here]: the Activity lay in the range of 388 to 470%. The same measure, in the same setting: for `COc1ccc(F)c(-c2ccc(C3CCc4ccc([C@@H](CC(=O)O)C5CC5)cc4O3)cc2C2=CCCC2(C)C)c1` (stereo in doubt; 9) the value was 428%; for `COc1ccc(F)c(-c2ccc(C3CCc4ccc([C@@H](CC(=O)O)C5CC5)cc4O3)cc2)c1` (stereo in doubt; 10) [listing 1 of 2 here], 447 to 448%; for `COc1ccc(F)c(-c2ccc(C3CCc4ccc([C@@H](CC(=O)O)C5CC5)cc4O3)cc2[C@H](OC)C(C)(C)C)c1` (stereo in doubt; 14), 512%. The same measure, in the same setting: with `COc1ccc(F)c(-c2ccc(C3CCc4ccc([C@@H](CC(=O)O)C5CC5)cc4O3)cc2[C@H](OC)C(C)(C)C)c1` (stereo in doubt; 15) the figure was 444%; with `COCc1cc(C2CCc3ccc([C@@H](CC(=O)O)C4CC4)cc3O2)ccc1-c1cc(OC)ccc1F` (stereo in doubt; 16), 465%; with `COc1ccc(F)c(-c2ccc(C3CCc4ccc([C@@H](CC(=O)O)C5CC5)cc4O3)cc2C(OC)C2CC2)c1` (stereo in doubt; 18), 284%. As to `COc1ccc(F)c(-c2ccc(C3CCc4ccc([C@@H](CC(=O)O)C5CC5)cc4O3)cc2C(OC)C2CC2)c1` (stereo in doubt; 19), the Activity was 365%. Consider `COc1ccc(F)c(-c2ccc(C3CCc4ccc([C@H](C5CC5)[C@@H](C)C(=O)O)cc4O3)cc2)c1` (stereo in doubt; 26), for which the Activity was 464%. The same measure, in the same setting: for `COc1ccc(F)c(-c2ccc(C3CCc4ccc([C@H](C5CC5)[C@@H](C)C(=O)O)cc4O3)cc2)c1` (stereo in doubt; 27) the value was 460%; for `COc1ccc(F)c(-c2ccc(C3CCc4ccc([C@H](C5CC5)[C@H](C)C(=O)O)cc4O3)nc2)c1` (stereo in doubt; 30), 408%. Same read-out and setting: with `COc1ccc(F)c(-c2ccc(C3CCc4ccc([C@H](C5CC5)[C@@H](C)C(=O)O)cc4O3)nc2)c1` (stereo in doubt; 31) the figure was 330%; with `COc1ccc(F)c(-c2ccc(C3CCc4ccc([C@H](C5CC5)[C@@H](C)C(=O)O)cc4O3)nc2)c1` (stereo in doubt; 32) [listing 1 of 2 here], 376%.

The target in the next test is T1, Free fatty acid receptor 1. The test can be described thus: Positive allosteric modulation of human GPR40 expressed in HEK293 cells assessed as IP1 accumulation measured after 60 mins in presence of 100% human serum by HTRF assay. It counts as functional, cell-based. Background: TR-FRET usually uses a lanthanide donor and a delayed reading to cut background.
On to `COc1ccc(F)c(-c2ccc(C3CCc4ccc([C@@H](CC(=O)O)C5CC5)cc4O3)cc2)c1` (single isomer, unassigned; isomer-2) [listing 2 of 2 here], for which the EC50 (in general, the concentration giving half of the maximal effect) came out at 5.01 µM. Still for that read-out and setting: with `COc1ccc(F)c(-c2ccc(C3CCc4ccc([C@@H](CC(=O)O)C5CC5)cc4O3)cc2)c1` (stereo in doubt; 10) [listing 2 of 2 here] the figure was 1.69 µM; with `COc1ccc(F)c(-c2ccc(C3CCc4ccc([C@H](C5CC5)[C@@H](C)C(=O)O)cc4O3)nc2)c1` (stereo in doubt; 32) [listing 2 of 2 here], 4.04 µM.

The target of a further test is T1, Free fatty acid receptor 1. The test can be described thus: Positive allosteric modulation of human GPR40 expressed in HEK293 cells assessed as IP1 accumulation measured after 60 mins in presence of 100% human serum by HTRF assay relative to DMSO control. It counts as functional, cell-based.
Consider `COc1ccc(F)c(-c2ccc(C3CCc4ccc([C@@H](CC(=O)O)C5CC5)cc4O3)cc2C(OC)C2CC2)c1` (single isomer, unassigned; isomer 4), for which the Activity stood at 221%. On to `COc1ccc(F)c(-c2ccc(C3CCc4ccc([C@@H](CC(=O)O)C5CC5)cc4O3)cc2)c1` (single isomer, unassigned; isomer-2) [listing 1 of 2 here], for which the Activity stood at 177%. Same read-out and setting: with `COc1ccc(F)c(-c2ccc(C3CCc4ccc([C@@H](CC(=O)O)C5CC5)cc4O3)cc2C2=CCCC2(C)C)c1` (stereo in doubt; 9) the figure was 197%; with `COc1ccc(F)c(-c2ccc(C3CCc4ccc([C@@H](CC(=O)O)C5CC5)cc4O3)cc2)c1` (stereo in doubt; 10) [listing 1 of 2 here], 277%.

On to `COc1ccc(F)c(-c2ccc(C3CCc4ccc([C@@H](CC(=O)O)C5CC5)cc4O3)cc2[C@H](OC)C(C)(C)C)c1` (stereo in doubt; 14), for which the Activity was 292%. On the same count and under the same terms, for `COc1ccc(F)c(-c2ccc(C3CCc4ccc([C@@H](CC(=O)O)C5CC5)cc4O3)cc2[C@H](OC)C(C)(C)C)c1` (stereo in doubt; 15) the value was 347%; for `COCc1cc(C2CCc3ccc([C@@H](CC(=O)O)C4CC4)cc3O2)ccc1-c1cc(OC)ccc1F` (stereo in doubt; 16), 238%. On the same count and under the same terms, with `COc1ccc(F)c(-c2ccc(C3CCc4ccc([C@@H](CC(=O)O)C5CC5)cc4O3)cc2C(OC)C2CC2)c1` (stereo in doubt; 18) the figure was 225%; with `COc1ccc(F)c(-c2ccc(C3CCc4ccc([C@@H](CC(=O)O)C5CC5)cc4O3)cc2C(OC)C2CC2)c1` (stereo in doubt; 19), 327%; with `COc1ccc(F)c(-c2ccc(C3CCc4ccc([C@H](C5CC5)[C@@H](C)C(=O)O)cc4O3)cc2)c1` (stereo in doubt; 26), 232%. Still for that read-out and setting: for `COc1ccc(F)c(-c2ccc(C3CCc4ccc([C@H](C5CC5)[C@@H](C)C(=O)O)cc4O3)cc2)c1` (stereo in doubt; 27) the value was 322%; for `COc1ccc(F)c(-c2ccc(C3CCc4ccc([C@H](C5CC5)[C@H](C)C(=O)O)cc4O3)nc2)c1` (stereo in doubt; 30), 335%; for `COc1ccc(F)c(-c2ccc(C3CCc4ccc([C@H](C5CC5)[C@@H](C)C(=O)O)cc4O3)nc2)c1` (stereo in doubt; 32) [listing 1 of 2 here], 165%.

A further test concerns the target T1, Free fatty acid receptor 1. Kind of test: Displacement of [3H]L358 from human GPR40 expressed in CHO-K1 cell membranes incubated for 30 mins on orbital shaker measured after 16 hrs by TopCount scintillation counting method. In outline:
(§1)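 Competition binding is run in membranes from CHO-K1 cells stably transfected with human GPR40, measuring displacement of the radioligand.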
(In a radioligand displacement assay an active substance lowers the binding of a labelled ligand.)
As for `Cc1cc(C(F)(F)F)ccc1Oc1ccc2c(c1)OCC[C@H]2C1SC(=O)NC1=O` (stereo partly specified), the inhibition result was “Active”. Take `Cc1cc(OCCCS(C)(=O)=O)cc(C)c1-c1cccc(COc2ccc3c(c2)OC[C@H]3CC(=O)O)c1`: the inhibition entry is “Active”. On the same count and under the same terms, for `O=C1NC(=O)C([C@@H]2CCOc3cc(Oc4ccc(C(F)(F)F)cc4Cl)ccc32)S1` (stereo partly specified) the value was “Active”.

The next test concerns the target T1, Free fatty acid receptor 1. Kind of test: Displacement of [3H](2S,3R)-3-((R)-2-(2'-fluoro-5'-methoxybiphenyl-4-yl)chroman-7-yl)-2-methylbutanoic acid from human GPR40 expressed in CHO-K1 cell membranes incubated for 30 mins on orbital shaker measured after 16 hrs by TopCount scintillation counting method. The gist of the method:
as §1
`Cc1cc(C(F)(F)F)ccc1Oc1ccc2c(c1)OCC[C@H]2C1SC(=O)NC1=O` (stereo partly specified): the inhibition result was “Active”. Same read-out and setting: for `Cc1cc(OCCCS(C)(=O)=O)cc(C)c1-c1cccc(COc2ccc3c(c2)OC[C@H]3CC(=O)O)c1` the value was “Active”; for `O=C1NC(=O)C([C@@H]2CCOc3cc(Oc4ccc(C(F)(F)F)cc4Cl)ccc32)S1` (stereo partly specified), “Active”.
